From PubChem
Rows were chosen to be rich in hits. Some 2.9% of all compounds tested hit in one or more screens of this group.
HCV core dimer: HCV core protein dimerization inhibition. TR-FRET GST/Flag-core106 dimerization, 1536-well. inhibition, % at 5 µM. 0.33% of 300,000 active. AID 1899;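 active means inhibition above the mean of all tested compounds plus 3 SD, set per screening campaign, cut at about 45% in these data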
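Assay system: GST-tagged and Flag-tagged HCV core protein residues 1-106 / Times: compound-protein-antibody incubation 4 h at 22.5 °C / Signal: time-resolved FRET, ex 340 nm, em 617 and 671 nm / Evaluation: % inhibition based on acceptor/donor emission ratio / Benchmarks: wells lacking GST-core106 and wells with excess unlabelled core106 / Repeats: singlicate, one well per compound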
APOBEC3G inh: inhibitors of human APOBEC3G DNA deaminase; inhibition, % at 20 µM; 0.28% of 330,000 active; Q9HC16; AID 493012; recombinant A3G, ssDNA deamination FAM/TAMRA fluorescence;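 active means inhibition of at least 40% at 20 µM, with no more than 30% in the related APOBEC3A deaminase screen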;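 further: plate controls were DMSO wells with A3G for no effect and wells lacking A3G enzyme for full effect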
PRMT1 inh: PRMT1 (human) inhibition, primary screen. 1.3% of 370,000 active. recombinant PRMT1, activity-based probe fluorescence polarization. inhibition, % at 2.79 µM;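 active means inhibition above about 21% made by adding two undisclosed values, limit read from the data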
Target sequence (Q99873 whole entry, looked up): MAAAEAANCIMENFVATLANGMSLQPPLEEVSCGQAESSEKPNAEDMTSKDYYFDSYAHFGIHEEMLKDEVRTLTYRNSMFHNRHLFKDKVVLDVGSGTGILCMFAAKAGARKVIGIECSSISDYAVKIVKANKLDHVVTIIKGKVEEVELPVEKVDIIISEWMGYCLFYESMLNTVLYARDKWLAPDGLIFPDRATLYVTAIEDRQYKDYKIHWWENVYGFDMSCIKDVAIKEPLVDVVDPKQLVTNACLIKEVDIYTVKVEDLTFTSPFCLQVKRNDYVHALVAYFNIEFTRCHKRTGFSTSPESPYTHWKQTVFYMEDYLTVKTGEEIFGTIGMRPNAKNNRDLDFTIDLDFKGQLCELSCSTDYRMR
ABHD5-PLIN5 inh: inhibitors of human ABHD5-perilipin-5 interaction. inhibition, % at 4 µM. 0.78% of 360,000 active. Q00G26+Q8WTS1. Split G. princeps luciferase complementation, luminescence, 4 h. AID 602281;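 active means inhibition above the mean inhibition across every tested compound plus 3 SD, cut at about 22% in these data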;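 further: 0% = DMSO only wells and the 100% control is not disclosed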
NS3 helicase inh: blocks Hepatitis C virus NS3 helicase unwinding; NS3 helicase DNA unwinding, Cy5 molecular beacon fluorescence; 0.56% of 290,000 active; inhibition, % at 10.9 µM;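 active means inhibition above the mean of all tested compounds plus 3 SD, set per campaign, cut at about 35% in these data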;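 further: 0% = DMSO wells and 100% = thioflavine S control wells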
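Assay system – hepatitis C virus NS3 helicase domain fragment enzyme · Buffer or medium – MOPS pH 6.5, MgCl2, DTT, Tween20, BSA · Reagent – Cy5/quencher beacon DNA duplex and ATP to start · Compound – single 10.9 µM dose · Timing – 1 h at 25 °C · Technique – Cy5 beacon fluorescence read at start and 1 h · Measure – % inhibition of unwinding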
A3A deaminase: inhibitors of human APOBEC3A DNA deaminase; P31941; recombinant A3A, FAM/TAMRA ssDNA deamination fluorescence; inhibition, % at 20 µM; 0.41% of 330,000 active; AID 493011;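 active means at least 40% inhibition at 20 µM here, with at most 30% in a related deaminase screen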;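 further: plate controls were A3A with DMSO for no effect and wells lacking A3A enzyme for full effect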
Target sequence (P31941 whole entry, looked up): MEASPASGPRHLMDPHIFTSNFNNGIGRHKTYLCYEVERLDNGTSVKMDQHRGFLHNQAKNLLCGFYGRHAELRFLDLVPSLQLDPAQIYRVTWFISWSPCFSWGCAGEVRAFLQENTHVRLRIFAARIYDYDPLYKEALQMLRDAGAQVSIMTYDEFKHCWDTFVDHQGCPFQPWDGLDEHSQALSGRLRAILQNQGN
The depositor's hits bear a star; · = no result shown.

SMILES	HCV core dimer	APOBEC3G inh	PRMT1 inh	ABHD5-PLIN5 inh	NS3 helicase inh	A3A deaminase
CCCC[C@@H](C)C[C@@H](C)C(=O)N(C)[C@@H](CC(C)C)C(=O)N[C@H](C(=O)N(C)[C@H](C(=O)N1C[C@@H](O)C[C@H]1C(=O)N1C(=O)C=C[C@@H]1C)C(C)C)C(C)OC(C)=O (stereo partly drawn)	·	-6.0	·	43.0*	·	-4.7
COc1cc(C2c3cc4c(cc3CC3COC(=O)C32)OCO4)cc(OC)c1OC (stereo not drawn)	·	5.3	22.0*	-1.6	·	9.9
Cc1ccc(N2C(=O)NC(=O)/C(=C/c3ccc(OC(=O)c4cccs4)cc3)C2=O)cc1	3.1	-7.2	10.3	34.3*	7.8	-3.0
CN(C)C1=NP(N(C)C)(N(C)C)=NC(c2ccccc2)=N1	2.4	0.6	-2.8	3.5	-5.0	0.6
CCN(CCO)c1ccc(N=Cc2c(O)n(C)c(=S)[nH]c2=O)cc1	-6.1	1.3	21.2*	-2.7	7.6	-2.5
CNc1ccc2nc3ccccc3[n+](C)c2c1	-111.8	13.5	21.4*	-20.2	18.2	12.1
COC(=O)C1CN(C#N)N(c2ccc(Cl)cc2)C12c1ccccc1-c1ccccc12 (stereo not drawn)	-6.1	-3.5	·	74.0*	-14.5	-1.3
C[C@]12CC[C@@H]3c4ccc(O)c(O)c4CC[C@H]3[C@@H]1CC[C@@H]2O	4.7	63.9*	35.2*	5.6	10.1	-0.9
C=CCn1c(=O)c(C=Nc2cccnc2Cl)c(O)n(CCCC)c1=O	-10.3	-2.4	9.5	-3.5	11.3	-1.0
c1ccc(CCN2CCCCC2)nc1	·	·	-6.0	-2.4	·	·
O=C(O)CCn1cc(C=C2C(=O)NC(=O)NC2=O)c(-c2cc3ccccc3oc2=O)n1	2.5	-4.7	19.0	22.2*	3.5	8.2
OC[C@@H](O)CCl	-1.2	-2.6	·	·	·	1.7
COc1ccc(N2C(=O)CC(=O)NC2=O)cc1	-10.1	-0.3	7.4	22.3*	8.9	3.4
COC(=O)C1=C(c2ccc(F)cc2OCc2ccccc2)C[C@@H]2CC[C@H]1N2C(=O)NCc1ccccc1Br	·	-5.6	1.3	2.5	·	-0.2
CC1([N+](=O)[O-])COP(=O)(Nc2ccc(Cl)cc2)OC1 (stereo not drawn)	·	·	3.3	-8.3	·	·
Cc1ccsc1/C=C1\C(=O)NC(=S)N(C)C1=O	8.2	8.1	5.8	5.3	7.7	2.6
COC1C(O)C(C)OC(OC2CCC3(C)C(CCC4C3C(O)CC3(C)C(C5=CC(=O)OC5)CCC43O)C2)C1O (stereo not drawn)	·	·	-0.7	22.1*	·	·
CCOC(=O)c1cnc(SCc2ccc(Cl)c(Cl)c2)nc1N1CC1	·	·	-2.1	-2.9	·	·
C[C@]12CC[C@H](O)C[C@H]1CC[C@@H]1[C@@H]2CC[C@]2(C)[C@@H](C3=CC(=O)OC3)CC[C@]12O	-4.1	-4.3	-1.5	6.8	·	0.7
CC(=O)c1ccc2c(c1)C1C(Cl)C(Sc3ccccc3[N+](=O)[O-])CC1C(c1ccccc1)N2 (stereo not drawn)	66.5*	32.3	17.1	1.4	9.1	-6.5
CCN1C(=O)/C(=C/c2ccc3c(c2)CCN3CCCCl)C(=O)NC1=S	84.1*	·	11.1	-12.8	16.0	·
CC(=O)O[C@]1(C)C(=O)OC/C2=C/CN(C)CCC(OC(=O)[C@@](O)(C(C)O)C[C@H]1C)C2=O (stereo partly drawn)	3.4	6.4	-4.0	-3.9	-19.2	1.8
O=C1NC(=S)N(C2CC2)C(=O)/C1=C/c1ccc2c(c1)CCN2CCCCl	35.2	·	34.7*	-11.0	35.7	·
COC1CC2C=C(C)C=CC=CC(=O)NC(c3ccccc3)CC=CCCC(O)CC(=O)C2=C1O (stereo not drawn)	·	·	12.6	22.2*	·	·
COC(=O)C1=C(c2ccccc2OCc2ccccc2)C[C@@H]2CC[C@H]1N2C(=O)NCc1ccc(F)cc1	·	-10.6	-0.8	-0.6	·	-1.9
SMILES	HCV core dimer	APOBEC3G inh	PRMT1 inh	ABHD5-PLIN5 inh	NS3 helicase inh	A3A deaminase
COc1ccc(/C=C2\C(=O)NC(=S)N(C)C2=O)cc1C	1.3	36.9	44.9*	-14.9	2.9	-2.2
C[C@]12CC[C@H]3[C@@H](CCC4=CC(=O)CC[C@@H]43)[C@@H]1CC[C@@H]2O	·	-0.6	5.3	9.1	·	-0.7
Cc1cccc(-n2c(O)c(/C=N/NC(=O)c3ccncc3)c(=O)[nH]c2=O)c1	1.2	-10.4	0.9	1.1	4.5	-2.7
CC(C)CNC(=O)c1c(N)n(Cc2ccco2)c2nc3ccccc3nc12	39.4	0.0	40.1*	21.8	0.4	1.3
Cc1nc2c(=O)n(C)c(=O)nc-2n(C)n1	55.3*	-2.7	-1.5	-47.4	4.2	1.6
CC(C)(C)c1ccc(O)c(N=Cc2c(O)ccc3ccccc23)c1	-11.1	13.3	31.3*	2.2	34.9	-4.5
CC(N)Cc1c[nH]c2ccc(OCc3cccs3)cc12 (stereo not drawn)	-5.6	-5.5	-3.4	1.9	·	-1.6
Cc1cccc(N2C(=O)/C(=C/c3ccc(CN(CCC#N)S(C)(=O)=O)o3)C(=O)NC2=S)c1	17.8	30.2	41.1*	-0.2	18.8	28.2
Cc1ccc(C[n+]2c(-c3ccc(C)cc3)cc(-c3ccc(C)cc3)cc2-c2ccc(C)cc2)cc1	-1.2	-14.7	·	38.0*	·	-2.0
C=CCn1c(O)c(/C=N/N2CCCCC2c2cccnc2)c(=O)[nH]c1=S (stereo not drawn)	7.3	-9.4	-1.1	-10.0	-4.6	-0.3
CC(=O)C1=C(C)OC2=C(C(=O)CCC2)[C@@]12C(=O)N(C)c1ccccc12	·	·	-1.8	·	·	·
c1cncc(C2CCCCN2)c1 (stereo not drawn)	2.9	-9.6	4.4	-0.8	2.1	-3.9
CCC1CCCCN1P(=O)(c1ccc(C)o1)C(C)(C)C (stereo not drawn)	-4.2	2.6	-1.6	-8.6	6.5	-0.3
O=c1[nH]oc2c1CCNC2	6.2	0.9	2.6	-0.1	·	2.4
CN1C(=O)C2C[C@@]3(Br)c4ccccc4N(OOSc4ccccc4)[C@H]3N2C(=O)[C@@H]1Cc1ccccc1 (stereo partly drawn)	-4.8	2.6	-1.3	6.0	·	0.0
CC1(C)C(C(=O)N2CCN(c3ccc(Cl)cc3)CC2)C1(C)C	4.3	-7.0	-0.1	-2.4	-2.4	-0.7
O=c1[nH]c(=S)n(Cc2ccco2)c(O)c1C=NCc1cccs1	54.9*	8.7	5.6	21.2	3.4	10.7
CNc1ccc2oc(C[C@H]3O[C@@]4(CC[C@H]3C)O[C@H]([C@H](C)C(=O)c3ccc[nH]3)[C@H](C)C[C@H]4C)nc2c1C(=O)O	18.6	-2.3	25.6*	-23.1	·	1.2
O=C(CNCc1c(F)cccc1F)N1CCC2(CC1)OCCO2	·	·	-5.8	·	·	·
CC(=O)c1ccc2c(c1)C1C(Cl)C(Sc3ccccc3[N+](=O)[O-])CC1C(c1ccccc1[N+](=O)[O-])N2 (stereo not drawn)	53.6*	-11.3	0.7	7.4	17.7	-6.5
